Screening results (PubChem BioAssay)
Compounds with a hit are over-represented: about 4% of the library has one in this group of screens.
TAAR1 agonist – agonists of human TAAR1. hit rate 0.99% among 360,000. Q96RJ0. CHO RD-HGA16 TAAR1, Fluo-8 calcium fluorescence; vehicle wells 0%, saturating PEA agonist 100%. activation, % at 3 µM;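 active = activation above the mean activation of all test compounds in the run plus 3 SD, cut at about 38% in these data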
Target sequence (Q96RJ0 whole entry, looked up): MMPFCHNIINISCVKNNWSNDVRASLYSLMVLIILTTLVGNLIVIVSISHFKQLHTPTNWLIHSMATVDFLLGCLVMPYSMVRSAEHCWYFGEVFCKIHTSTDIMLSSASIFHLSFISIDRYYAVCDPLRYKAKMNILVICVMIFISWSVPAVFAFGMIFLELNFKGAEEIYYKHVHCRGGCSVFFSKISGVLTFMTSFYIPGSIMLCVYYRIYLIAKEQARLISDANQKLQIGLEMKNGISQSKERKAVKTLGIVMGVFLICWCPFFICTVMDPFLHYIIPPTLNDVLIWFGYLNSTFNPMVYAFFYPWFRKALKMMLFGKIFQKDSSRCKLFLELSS
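Assay system: CHO-derived RD-HGA16 cells with stable Gα16 and human TAAR1; timing: 17-24 h seeding, 75 min 37 °C dye, 30 min RT; read-out: % activation from peak over basal fluorescence ratio, DMSO-to-PEA scaled; measured by: kinetic Fluo-8 calcium fluorescence; benchmarks: low control DMSO, high control PEA (EC100); doses: 3 µM single concentration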
GPR7 antagonist – antagonists of human GPR7 (neuropeptides B/W receptor 1). P48145. GPR7-expressing cells, fluorescence antagonist assay. inhibition, % at 4.4 µM. hit rate 1.1% among 290,000. AID 1861; in the data active = inhibition above about 16%, passing the limit was not always enough;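 note: cells stimulated with the agonist NPW; 0% = agonist with vehicle and 100% = vehicle without agonist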
Target sequence (P48145 whole entry, looked up): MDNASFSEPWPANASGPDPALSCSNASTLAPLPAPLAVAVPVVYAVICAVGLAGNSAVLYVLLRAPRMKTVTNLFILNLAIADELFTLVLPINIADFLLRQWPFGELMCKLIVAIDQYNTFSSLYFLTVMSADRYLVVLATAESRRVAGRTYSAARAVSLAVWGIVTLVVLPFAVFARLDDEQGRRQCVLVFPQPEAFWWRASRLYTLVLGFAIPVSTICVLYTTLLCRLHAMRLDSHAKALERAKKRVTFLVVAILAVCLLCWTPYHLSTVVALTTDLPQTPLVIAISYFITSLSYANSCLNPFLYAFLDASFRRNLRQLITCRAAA
MPTP inh – inhibitors of mitochondrial permeability transition pore; isolated mouse mitochondria, Ca2+ swelling absorbance, 30 min; inhibition, % at 10 µM; hit rate 1.4% among 360,000;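 active = inhibition of 50% or more, scaled per plate between neutral and stimulator controls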;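 note: 0% = DMSO wells given calcium and 100% = 1 mM EGTA wells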
TAAR1 antagonist – human TAAR1 antagonism; Q96RJ0; CHO RD-HGA16 TAAR1, Fluo-8 calcium fluorescence, antagonist; inhibition, % at 3 µM; hit rate 1.5% among 360,000;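 active = inhibition above a per-plate cutoff, the mean inhibition of test compounds on that plate plus 3 SD, cut at about 49% in these data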;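 note: 0% = DMSO plus EC80 beta-PEA response and 100% = DMSO alone without agonist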
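Test system – hTAAR1-expressing CHO RD-HGA16 cells, Gα16-coupled · Also added – β-PEA at EC80 concentration, post-compound challenge · Compound – 3 µM, single point · Incubation – dye loading 75 min at 37 °C, then 30 min room temperature · Measured by – Fluo-8 intracellular calcium dye fluorescence, real-time kinetic reads · Benchmarks – vehicle and agonist controls · Replicates – singlicate, one well per test compound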
DAGLB inhibitor – blocks human DAGLB lipase activity. hit rate 0.059% among 340,000. HEK293T DAGLB membrane lysate, EnzChek fluorogenic substrate. inhibition, % at 5.17 µM. AID 504411; in the data active = inhibition above about 34%;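 note: 0% = enzyme with vehicle and 100% = wells lacking enzyme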
TAAR1 ag confirm – confirmation of human TAAR1 agonists; activation, % at 3 µM; shares compounds with TAAR1 agonist; CHO RD-HGA16 TAAR1, Fluo-8 calcium fluorescence; scaled: DMSO 0%, maximal phenethylamine 100%; hit rate 82% among 2,400;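 active = activation above a cutoff set at the run's mean compound activation plus 3 SD, cut at about 39% in these data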
Ga16 ag counter – counter-screen for TAAR1 agonists: nonselective agonists in parental cells. activation, % at 3 µM. shares compounds with TAAR1 agonist. hit rate 50% among 2,400. CHO-Ga16 parental, Fluo-8 calcium fluorescence; normalized to maximal ATP response, DMSO zero;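 active = activation above the run cutoff, the mean activation over all tested wells plus 3 SD, cut at about 12% in these data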;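 note: 0% = DMSO wells and 100% = maximal ATP response on the peak over basal ratio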
TAAR1 desens – TAAR1 response desensitization, agonist counter-screen; CHO RD-HGA16 hTAAR1, Fluo-8 calcium, beta-PEA response inhibition; shares compounds with TAAR1 agonist; AID 651951; inhibition, % at 3 µM; hit rate 46% among 2,400;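 active = inhibition above the run cutoff, the mean inhibition of all test compounds plus 3 SD, cut at about 49% in these data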;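 note: beta-PEA stimulus applied at its EC80; loss of beta-PEA calcium signal after compound pretreatment read as receptor desensitization; 0% = DMSO with beta-PEA at EC80 and 100% = DMSO alone without agonist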
Ga16 antag count – counter-screen for TAAR1 agonists: nonselective Ga16 antagonists. hit rate 39% among 2,400. inhibition, % at 3 µM. shares compounds with TAAR1 agonist. CHO-Ga16 ATP-induced calcium, Fluo-8 fluorescence;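 active = inhibition above the plate's mean compound inhibition plus 3 SD, computed per plate, cut at about 22% in these data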;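 note: 0% = EC80 ATP with DMSO and 100% = DMSO wells without ATP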
An asterisk follows results filed as active; x = no result shown.

SMILES	TAAR1 agonist	GPR7 antagonist	MPTP inh	TAAR1 antagonist	DAGLB inhibitor	TAAR1 ag confirm	Ga16 ag counter	TAAR1 desens	Ga16 antag count
O=[N+]([O-])c1cc(/C=N\Nc2nc(-c3ccccc3)cs2)ccc1O	69.4*	-12.8	2.4	35.7	27.8	44.3*	53.3*	37.3	28.9*
O=C(Nc1cccc2ccccc12)N1CCc2ccccc2C1	77.0*	-5.6	3.8	73.7*	-1.4	77.9*	2.2	64.7*	8.5
COc1cccc(CNC(=O)c2ccc(OCC(=O)N3CCOCC3)c(OC)c2)c1	-0.3	x	-0.8	-14.5	-1.5	x	x	x	x
Cc1ccc(C(=O)NNC(=S)NC(=O)COc2ccccc2)cc1	142.0*	-10.4	28.1	74.0*	-1.0	129.9*	111.0*	88.7*	68.2*
CCN=C1SC(CC(=O)NCC)C(=O)N1CC (centres undefined)	5.7	0.0	-2.5	0.1	2.2	x	x	x	x
OCCNc1nc(Nc2ccccc2)nc2ccccc12	96.6*	-1.2	11.4	92.1*	1.7	88.8*	1.6	97.9*	11.2
O=c1[nH]c(=O)n(Cc2ccco2)c2c1C(C(F)(F)F)(C(F)(F)F)N=C(CCc1ccccc1)N2	21.5	-21.9	6.8	44.9	1.3	x	x	x	x
NS(=O)(=O)c1ccc(NC(=S)NCCc2ccccc2)cc1	54.2*	4.3	-2.6	32.5	-0.2	81.8*	1.3	68.3*	4.3
C[C@H](NC(=O)c1[nH]cnc1C(=O)N[C@H](C)c1ccccc1)c1ccccc1	46.7*	x	-1.9	24.5	-2.5	41.5*	9.9	16.5	6.3
CCN(CCS(=O)(=O)c1ccc(Cl)cc1)C(=O)Nc1ccccc1	4.7	1.4	3.2	-5.2	x	x	x	x	x
CN1CCN(S(=O)(=O)c2cccc(C(=O)N(c3ccccn3)C3CCCCC3)c2)CC1	2.2	-7.2	1.3	-17.8	-5.6	x	x	x	x
Cc1ccc(NC2=NCC(=O)N2CCc2ccccc2)cc1C	47.3*	-7.3	-0.4	-2.7	-4.5	58.9*	6.9	25.9	9.8
CNC(=S)Nc1cccc(S(=O)(=O)NCc2ccco2)c1	3.6	x	-0.3	10.0	-2.1	x	x	x	x
O=C(C(=O)N1CCOCC1)c1cn(CC(=O)N2CCc3ccccc3C2)c2ccccc12	1.6	-2.7	0.2	-13.8	-1.5	x	x	x	x
CC1CCc2[nH]c3ccc(C(=O)N(C)CC(=O)Nc4ccccc4Cl)cc3c2C1 (centres undefined)	2.9	x	-2.7	19.8	-0.3	x	x	x	x
CCN(CC)C(=O)C1=C(C)N(Cc2ccc(OC)cc2)C(=O)C(CC(=O)NCC2CCCCC2)C1 (centres undefined)	0.4	x	0.8	-11.3	-2.7	x	x	x	x
COC(=O)[C@]1(Sc2ccc(C)cc2)CC(=O)N[C@@H]1c1ccccc1	0.6	x	0.7	3.4	x	x	x	x	x
COc1cccc(OC)c1OC(=O)c1ccccc1	1.2	x	-0.9	-27.0	-4.4	x	x	x	x
CC1NC(=O)NC1CCCCCC(=O)NCCc1ccccc1 (centres undefined)	47.7*	-3.8	0.3	39.9	0.6	78.4*	7.8	74.5*	5.0
O=[N+]([O-])c1[nH]cnc1/C=C/c1ccccc1	x	-7.5	2.2	x	0.9	x	3.4	x	13.4
Cn1cc(C(=O)Nc2ccc(Cl)cc2)c(C(F)(F)F)n1	2.8	-0.7	8.2	6.8	-2.0	x	x	x	x
O=c1c2ccccc2c(C=Nc2cccc(O)c2)c(O)n1-c1ccc2c(c1)OCO2	62.2*	-2.2	-1.6	41.4	2.4	81.8*	40.8*	67.2*	26.0*
CC(=O)c1ccc(OC(C)C(=O)OCC(=O)NCCc2ccccc2)cc1 (centres undefined)	8.8	x	-1.3	-7.0	-1.7	x	x	x	x
N#Cc1c(-c2ccccc2Cl)cc(C2CC2)nc1N	91.8*	-19.8	-0.1	0.0	-4.4	100.1*	60.5*	38.4	16.1
CN(C)CCCOc1ccc(C(C)(C)c2ccccc2)cc1	74.7*	9.0	0.1	0.5	1.4	45.0*	8.2	9.0	12.2
SMILES	TAAR1 agonist	GPR7 antagonist	MPTP inh	TAAR1 antagonist	DAGLB inhibitor	TAAR1 ag confirm	Ga16 ag counter	TAAR1 desens	Ga16 antag count
C/C=C(\C)C(=O)OC1c2c(ccc3ccc(=O)oc23)OC(C)(C)C1OC(C)=O (centres undefined)	50.8*	-8.1	1.6	62.2*	-2.0	45.5*	29.1*	79.1*	53.7*
O=C(C(=O)N1CCc2ccccc2C1)c1cn(CC(=O)N2CCCCC2)c2ccccc12	80.1*	-2.1	-14.5	70.2*	-0.9	102.0*	2.4	86.2*	12.2
CC(=O)NC(c1ccc(F)c(F)c1)c1nc(-c2ccncc2)cs1 (centres undefined)	-1.1	x	1.0	-22.3	x	x	x	x	x
CCN1C(=O)/C(=C/c2ccc(OCc3ccc(C(=O)O)cc3)c(Cl)c2)NC1=S	100.1*	19.7	2.1	95.7*	3.2	32.5	35.8*	76.2*	67.6*
COc1ccc(OC)c(S(=O)(=O)NCC(c2ccco2)N2CCc3ccccc3C2)c1 (centres undefined)	15.5	x	-1.1	-2.4	-0.1	x	x	x	x
CC1=C(C)CS(=O)N(S(=O)(=O)c2ccc(Cl)cc2)C1 (centres undefined)	76.6*	2.2	-25.1	35.8	-4.0	77.2*	54.2*	25.8	15.4
COc1cccc(NC(=O)Nc2cc(C(=O)O)ccc2C)c1	3.6	-0.3	-1.3	-13.0	2.7	x	x	x	x
O=C(Nc1nc2c(Cl)ccc(Cl)c2s1)c1ccco1	113.9*	-4.9	2.5	70.0*	-2.0	107.2*	88.7*	92.0*	61.8*
O=C(NCN1CCc2ccccc2C1)c1ccccc1	81.6*	-7.1	9.2	54.4*	-1.8	49.8*	0.8	21.0	5.1
COc1cccc(N2CN(CCc3ccccc3)CNC2=S)c1	95.8*	-10.2	2.4	81.3*	x	93.1*	0.7	79.6*	0.9
CCOC(=O)NC(=O)CSc1nc(C)cc(C(F)(F)F)c1C#N	3.2	-19.6	-0.9	1.1	-4.6	x	x	x	x
O=C(NNC(=S)NC(=O)c1ccccc1)c1cccc([N+](=O)[O-])c1	95.5*	-15.5	1.3	29.3	0.8	83.9*	64.7*	28.0	20.4
